Source: ChEMBL document CHEMBL2390828, “Synthesis and biological characterization of spiro[2H-(1,3)-benzoxazine-2,4'-piperidine] based histone deacetylase inhibitors” (Eur J Med Chem, 2013)
pIC50: −log10 of the molar value.

Legend:
[1] = test system: HCT-116; test: Cytotoxicity against human HCT116 cells; assay type: functional, cell-based
[2] = Metabolic stability in human liver microsomes after 30 mins by LC-MS/MS analysis; assay type: ADME, Microsome; conditions: read-out: Stability
Procedure, shortened: (§1)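 Compounds were incubated with mouse or human liver microsomal preparation for 30 min at 37 °C. The reaction was stopped with CH3CN. Unmetabolized compound was quantified by LC-MS/MS in MRM mode and reported as percent remaining. Replicates n ≥ 2, mean values given.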

[3] = target: Histone deacetylase; test: Inhibition of HDAC in human Hela cell nuclear extract after 15 mins; assay type: protein assay
[4] = test system: A549; test: Cytotoxicity against human A549 cells; assay type: functional, cell-based
[5] = test system: K562; test: Cytotoxicity against human K562 cells; assay type: functional, cell-based
[6] = Metabolic stability in mouse liver microsomes after 30 mins by LC-MS/MS analysis; assay type: ADME, Microsome; conditions: read-out: Stability; procedure, shortened: as §1
[7] = Volume of distribution at steady state in CD1 mouse at 5 mg/kg, iv and 15 mg/kg, po; assay type: ADME, organism-based; conditions: in vivo, read-out: Vdss
Procedure, shortened: (§2)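 CD-1 mice got single doses of 5 mg/kg iv or 15 mg/kg orally. The iv vehicle was water with 3% DMSO and 9.7% encapsin. The oral vehicle was water with 5% DMSO and 9.5% encapsin. Plasma PK parameters were calculated, including AUC0–∞, clearance, half-life, Vss, cmax and oral bioavailability.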

[8] = Tmax in CD1 mouse at 5 mg/kg, iv and 15 mg/kg, po; assay type: ADME, organism-based; conditions: in vivo; procedure, shortened: as §2
[9] = target: T1, Protein deacetylase HDAC6 (Homo sapiens, UniProt Q9UBN7); test: Inhibition of HDAC6 (unknown origin)
T1 sequence (Q9UBN7 whole entry): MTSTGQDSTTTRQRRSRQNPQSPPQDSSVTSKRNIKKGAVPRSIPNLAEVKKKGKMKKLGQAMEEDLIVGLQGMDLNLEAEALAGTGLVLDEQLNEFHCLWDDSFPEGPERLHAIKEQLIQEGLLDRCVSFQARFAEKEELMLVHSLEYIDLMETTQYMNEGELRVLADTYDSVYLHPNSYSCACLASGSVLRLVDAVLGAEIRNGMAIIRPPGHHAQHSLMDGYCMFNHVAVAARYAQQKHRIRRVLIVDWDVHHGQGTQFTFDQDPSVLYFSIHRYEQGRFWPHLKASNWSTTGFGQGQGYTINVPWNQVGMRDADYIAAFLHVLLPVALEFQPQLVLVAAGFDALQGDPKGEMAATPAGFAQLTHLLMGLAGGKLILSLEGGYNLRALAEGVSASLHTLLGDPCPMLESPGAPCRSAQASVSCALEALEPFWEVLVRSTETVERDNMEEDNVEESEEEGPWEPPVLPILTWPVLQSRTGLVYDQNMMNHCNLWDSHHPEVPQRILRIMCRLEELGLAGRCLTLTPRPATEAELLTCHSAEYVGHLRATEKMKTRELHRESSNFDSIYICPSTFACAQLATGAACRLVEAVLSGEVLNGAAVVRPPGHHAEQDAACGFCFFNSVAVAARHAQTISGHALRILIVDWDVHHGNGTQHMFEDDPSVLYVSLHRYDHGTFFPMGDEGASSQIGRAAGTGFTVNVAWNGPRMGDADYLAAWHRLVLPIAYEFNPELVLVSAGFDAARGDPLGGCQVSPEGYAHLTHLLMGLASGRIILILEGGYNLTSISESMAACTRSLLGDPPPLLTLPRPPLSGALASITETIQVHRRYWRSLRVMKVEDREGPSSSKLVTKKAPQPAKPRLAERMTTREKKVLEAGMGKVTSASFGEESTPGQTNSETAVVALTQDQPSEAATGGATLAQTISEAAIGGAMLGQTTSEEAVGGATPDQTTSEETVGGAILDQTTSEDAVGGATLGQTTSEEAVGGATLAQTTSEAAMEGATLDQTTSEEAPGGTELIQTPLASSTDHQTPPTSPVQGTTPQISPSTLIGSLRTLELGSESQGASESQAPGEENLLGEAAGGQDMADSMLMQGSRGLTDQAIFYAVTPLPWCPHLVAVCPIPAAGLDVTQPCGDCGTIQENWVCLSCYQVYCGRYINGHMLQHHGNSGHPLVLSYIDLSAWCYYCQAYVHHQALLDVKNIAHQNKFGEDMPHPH

[10] = target: Histone deacetylase 3 (Homo sapiens, UniProt O15379); test: Inhibition of HDAC3 (unknown origin)
Sequence of Histone deacetylase 3 (O15379 whole entry): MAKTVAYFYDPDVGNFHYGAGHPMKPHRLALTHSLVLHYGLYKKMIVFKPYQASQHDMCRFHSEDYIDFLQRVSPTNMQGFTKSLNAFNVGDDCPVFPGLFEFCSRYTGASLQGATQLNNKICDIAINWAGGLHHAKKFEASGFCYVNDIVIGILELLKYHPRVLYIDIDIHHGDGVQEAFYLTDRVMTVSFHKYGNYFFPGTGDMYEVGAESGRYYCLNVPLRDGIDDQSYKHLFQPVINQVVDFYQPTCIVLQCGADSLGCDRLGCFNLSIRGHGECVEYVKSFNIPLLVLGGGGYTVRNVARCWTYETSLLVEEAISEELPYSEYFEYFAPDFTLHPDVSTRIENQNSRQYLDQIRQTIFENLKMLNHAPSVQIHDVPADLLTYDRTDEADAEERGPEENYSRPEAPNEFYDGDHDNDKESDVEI

[11] = Cmax in CD1 mouse at 15 mg/kg, po; conditions: CD1, mouse, in vivo
[12] = AUC (0 to infinity) in CD1 mouse at 15 mg/kg, po; assay type: ADME, organism-based; design: time infinity, dose 15 mg/kg, route oral; conditions: plasma; procedure, shortened: as §2
[13] = Oral bioavailability in CD1 mouse at 15 mg/kg; conditions: in vivo
[14] = Cmax in CD1 mouse at 5 mg/kg, iv; assay type: ADME, organism-based; design: dose 5 mg/kg, route intravenous; conditions: in vivo; procedure, shortened: as §2
[15] = Clearance in CD1 mouse at 5 mg/kg, iv and 15 mg/kg, po; assay type: ADME, organism-based; conditions: in vivo; procedure, shortened: as §2
[16] = AUC (0 to infinity) in CD1 mouse at 5 mg/kg, iv; assay type: ADME, organism-based; design: time infinity, dose 5 mg/kg, route intravenous; conditions: plasma; procedure, shortened: as §2
[17] = target: Histone deacetylase 2 (Homo sapiens, UniProt Q92769); test: Inhibition of HDAC2 (unknown origin)
Sequence of Histone deacetylase 2 (Q92769 whole entry): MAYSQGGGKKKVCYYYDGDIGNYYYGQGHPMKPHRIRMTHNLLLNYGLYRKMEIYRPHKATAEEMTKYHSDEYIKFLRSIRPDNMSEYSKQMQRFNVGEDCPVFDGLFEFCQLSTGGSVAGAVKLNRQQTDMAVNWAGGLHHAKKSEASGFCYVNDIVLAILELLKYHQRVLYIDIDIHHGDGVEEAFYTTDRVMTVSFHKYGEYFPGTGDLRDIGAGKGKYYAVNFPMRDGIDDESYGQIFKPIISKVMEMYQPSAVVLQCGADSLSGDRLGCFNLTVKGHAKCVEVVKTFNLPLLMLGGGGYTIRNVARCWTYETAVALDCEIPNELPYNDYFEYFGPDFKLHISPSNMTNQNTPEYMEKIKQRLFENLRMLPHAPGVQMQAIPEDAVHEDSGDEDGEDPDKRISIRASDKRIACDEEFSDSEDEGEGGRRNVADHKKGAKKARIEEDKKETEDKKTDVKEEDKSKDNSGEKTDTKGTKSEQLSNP

[18] = target: Voltage-gated inwardly rectifying potassium channel KCNH2 (Homo sapiens, UniProt Q12809); test: Displacement of [3H]astemizole from human ERG channel transfected in HEK293 cells after 60 mins by liquid scintillation counting analysis; assay type: cell-based
Sequence of Voltage-gated inwardly rectifying potassium channel KCNH2 (Q12809 whole entry): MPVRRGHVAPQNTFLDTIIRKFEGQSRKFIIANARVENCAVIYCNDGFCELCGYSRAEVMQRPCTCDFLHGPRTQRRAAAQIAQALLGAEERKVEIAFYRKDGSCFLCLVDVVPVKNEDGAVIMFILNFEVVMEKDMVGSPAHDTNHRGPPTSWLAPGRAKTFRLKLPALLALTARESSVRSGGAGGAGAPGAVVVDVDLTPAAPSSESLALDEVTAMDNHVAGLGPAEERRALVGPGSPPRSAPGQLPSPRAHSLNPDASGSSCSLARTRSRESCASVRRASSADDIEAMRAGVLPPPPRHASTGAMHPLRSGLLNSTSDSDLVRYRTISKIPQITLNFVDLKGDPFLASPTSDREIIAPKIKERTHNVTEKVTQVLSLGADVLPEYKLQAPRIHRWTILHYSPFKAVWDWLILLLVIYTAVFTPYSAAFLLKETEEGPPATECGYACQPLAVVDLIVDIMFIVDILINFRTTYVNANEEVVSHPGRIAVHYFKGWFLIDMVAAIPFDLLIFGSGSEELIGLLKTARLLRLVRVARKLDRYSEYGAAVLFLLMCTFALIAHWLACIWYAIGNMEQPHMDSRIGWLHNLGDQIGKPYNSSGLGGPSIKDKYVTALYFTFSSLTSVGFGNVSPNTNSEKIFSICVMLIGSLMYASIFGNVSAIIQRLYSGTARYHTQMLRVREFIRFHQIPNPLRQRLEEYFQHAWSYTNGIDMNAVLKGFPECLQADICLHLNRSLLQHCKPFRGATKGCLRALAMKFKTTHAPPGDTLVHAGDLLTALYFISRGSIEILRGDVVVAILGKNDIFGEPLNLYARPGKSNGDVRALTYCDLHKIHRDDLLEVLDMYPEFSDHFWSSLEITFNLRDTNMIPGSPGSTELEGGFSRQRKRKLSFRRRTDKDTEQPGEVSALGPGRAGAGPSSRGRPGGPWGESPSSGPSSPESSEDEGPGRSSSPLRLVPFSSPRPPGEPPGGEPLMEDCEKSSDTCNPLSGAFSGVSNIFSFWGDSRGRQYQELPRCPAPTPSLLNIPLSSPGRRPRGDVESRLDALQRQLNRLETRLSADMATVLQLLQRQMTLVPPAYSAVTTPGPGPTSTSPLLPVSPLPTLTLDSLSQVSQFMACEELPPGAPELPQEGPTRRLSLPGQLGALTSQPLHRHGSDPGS

Row | Structure (SMILES) | pIC50 [1] | remaining at 0.5 h [2] | IC50 [3] | pIC50 [4] | pIC50 [5] | remaining at 0.5 h [6] | Vd [7] | Tmax [8] | pIC50 [9] | pIC50 [10] | Cmax [11] | AUC(0-inf) [12] | bioavailability [13] | Cmax [14] | clearance [15] | AUC(0-inf) [16] | pIC50 [17] | pIC50 [18]
1 | CN1CCC2(CC1)Oc1ccc(/C=C/C(=O)NO)cc1C(=O)N2Cc1ccccc1 | 6.49 | 53% | 0.174 µM | 6.04 | 6.44 | 19% | – | – | – | – | – | – | – | – | – | – | – | –
2 | CN1C(=O)c2cc(/C=C/C(=O)NO)ccc2OC12CCN(CCc1ccccc1)CC2 | 5.97 | – | 0.258 µM | 5.59 | 6.10 | – | – | – | – | – | – | – | – | – | – | – | – | –
3 | CN1CCC2(CC1)Oc1ccc(/C=C/C(=O)NO)cc1C(=O)N2C | 5.85 | – | 0.527 µM | 5.45 | 5.77 | – | – | – | – | – | – | – | – | – | – | – | – | –
4 | O=C(/C=C/c1ccc2c(c1)C(=O)CC1(CCN(CCc3ccccc3)CC1)O2)NO | 6.70 | – | 0.113 µM | 6.26 | 6.74 | – | 8.6 L/kg | 15 min | 6.80 | 6.89 | 2.49 µM | 1.6 µg·h/mL | 51.1% | 6.34 µM | 4.79 L/h/kg | 1.04 µg·h/mL | 6.72 | –
5 | CN1C(=O)c2cc(/C=C/C(=O)NO)ccc2OC12CCN(Cc1ccccc1)CC2 | 6.01 | – | 0.136 µM | 5.65 | 5.88 | – | – | – | – | – | – | – | – | – | – | – | – | –
6 | O=C(/C=C/c1ccc2c(c1)C(=O)NC1(CCNCC1)O2)NO | 5.16 | – | 0.078 µM | 5.32 | 5.05 | – | – | – | – | – | – | – | – | – | – | – | – | –
7 | O=C(/C=C/c1ccc2c(c1)C(=O)CC1(CCN(Cc3ccc(F)cc3)CC1)O2)NO | 6.11 | – | 0.108 µM | 5.88 | 6.17 | – | 5.9 L/kg | 15 min | 6.72 | 7.05 | 1.83 µM | 1.24 µg·h/mL | 27.6% | 11 µM | 3.35 L/h/kg | 1.49 µg·h/mL | 6.51 | 5.62
8 | CN1C(=O)c2cc(/C=C/C(=O)NO)ccc2OC12CCNCC2 | 4.92 | – | 0.204 µM | 4.75 | 4.85 | – | – | – | – | – | – | – | – | – | – | – | – | –
